# High-throughput results: PubChem BioAssay, The Scripps Research Institute Molecular Screening Center
# DAGLB inhibitor: blocks human DAGLB lipase activity; HEK293T DAGLB membrane lysate, EnzChek fluorogenic substrate; inhibition, % at 5.17 µM; 0.059% of 340,000 active; in the data active means inhibition above about 34%;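 further: 0% = enzyme with vehicle and 100% = wells lacking enzyme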
# HTRA1 inh: blocks human HTRA1 serine peptidase; inhibition, % at 5.96 µM; AID 504803; 0.5% of 340,000 active; recombinant HTRA1, FP-rhodamine activity-based probe, fluorescence polarization; Q92743; in the data active means inhibition above about 36%;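 further: 0% = enzyme with DMSO and 100% = wells lacking enzyme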
# Target sequence (Q92743 whole entry, looked up): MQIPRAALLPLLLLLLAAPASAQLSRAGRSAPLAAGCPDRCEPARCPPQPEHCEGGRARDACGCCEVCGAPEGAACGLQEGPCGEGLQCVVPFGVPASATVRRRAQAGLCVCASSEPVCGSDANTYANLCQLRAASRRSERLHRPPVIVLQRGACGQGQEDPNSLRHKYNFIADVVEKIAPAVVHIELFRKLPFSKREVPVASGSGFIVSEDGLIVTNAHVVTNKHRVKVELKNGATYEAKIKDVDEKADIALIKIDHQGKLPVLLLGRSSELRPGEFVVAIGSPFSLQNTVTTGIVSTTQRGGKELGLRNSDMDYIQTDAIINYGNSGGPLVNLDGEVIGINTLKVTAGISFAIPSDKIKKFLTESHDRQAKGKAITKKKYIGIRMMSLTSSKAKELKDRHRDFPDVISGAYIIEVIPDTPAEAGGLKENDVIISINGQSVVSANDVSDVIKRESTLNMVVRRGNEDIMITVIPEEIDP
# SIAE inh: inhibitors of human sialic acid acetylesterase SIAE. Q9HAT2. SIAE FP-Rh probe binding, fluorescence polarization. inhibition, % at 9.66 µM. 0.69% of 370,000 active. AID 1053197;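 active means inhibition above a cutoff: mean of compounds within the control limits plus 3 SD of those, cut at about 17% in these data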;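 further: 0% = plate median of compound wells and 100% = probe without SIAE protein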
# TCR-CD3 inh: human TCR-CD3 binding inhibition | TAMRA-labeled TCR probe fluorescence, biochemical | inhibition, % at 9.4 µM | 0.37% of 360,000 active; in the data active means inhibition above about 19%;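 further: recombinant mutant TCR 2C K166C tagged with TAMRA read by polarization; 0% = receptor in buffer alone and 100% = receptor with positive control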
# ABHD4 inh: inhibits mouse alpha/beta hydrolase domain 4. 0.54% of 370,000 active. Q8VD66. inhibition, % at 8.92 µM. purified mABHD4, FP-Rh probe fluorescence polarization;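 active means inhibition exceeding the mean over every tested compound plus 3 SD, cut at about 30% in these data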;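 further: 0% = plate median of compound wells and 100% = S159A mutant with DMSO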
#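 assay system = mABHD4 protein | compound dosing = single nominal dose of 8.92 µM, 0.89% DMSO final | read-out basis = percent inhibition of probe binding, normalized to plate controls | schedule = Enzyme–compound pre-incubation 45 min, then probe 60 min, both 25 °C | detection = fluorescence polarization, excitation 525 nm, emission 598 nm, BODIPY TMR filters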
# SIAE confirm: confirmation of human SIAE inhibitors | shares compounds with SIAE inh | SIAE FP-Rh activity-based probe, fluorescence polarization | inhibition, % at 9.66 µM | 13% of 2,300 active | AID 1117263;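 active means mean inhibition of the replicates above the hit cutoff set in the primary screen, cut at about 17% in these data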;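 further: 0% = SIAE with DMSO and probe and 100% = probe without SIAE; inhibitors lower polarization as more probe stays unbound to SIAE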
# Numbers without * were called inactive; . = no result shown. Only some compounds are listed: those with a hit (about 1.5% of all), similar ones and a draw of the others.
SMILES,DAGLB inhibitor,HTRA1 inh,SIAE inh,TCR-CD3 inh,ABHD4 inh,SIAE confirm
CNc1oc(Cc2cccc3ccccc23)nc1C#N,-0.3,0.7,17.7*,-0.5,-1.8,1.6
C[C@@H]1CN([C@@H](C)CO)C(=O)CCCn2cc(nn2)CO[C@H]1CN(C)C(=O)Nc1cccc(F)c1,.,.,9.7,-1.9,2.5,.
CCOC(=O)c1c(-c2ccccc2)csc1NC(=O)/C(C#N)=C/c1ccc(O)c(OC)c1,-32.3,-38.1,18.9*,-9.4,-8.8,13.6
COc1ccccc1NC(=S)NCc1ccccc1,-0.9,5.7,10.6,-4.2,-2.0,.
O=C(O)c1ccccc1NN=Cc1ccccc1,6.5,3.1,17.7*,-8.0,6.0,2.3
COC(=O)c1cc2c(c3c4ccccc4n(S(=O)(=O)c4ccc(OC)cc4)c13)C(=O)N(C)C2,.,.,-1.3,-6.9,0.6,.
CC1(c2ccc(Cl)cc2Cl)NC(=O)N(CC(=O)Nc2ccc3[nH]c(=O)[nH]c3c2)C1=O (configuration not stated),1.1,-3.1,24.0*,10.9,2.5,1.9
Cc1ccc(NC(=Nc2ccc(Br)cc2)N2CCOCC2)cc1C,-1.1,-2.6,17.6*,-4.5,-0.1,-1.6
Fc1ccc(-c2ccc3c(n2)CCCN3Cc2ccccc2C(F)(F)F)cc1,.,.,-0.8,3.9,0.0,.
Cc1coc2cc3oc(=O)c(CCC(=O)NCCCn4ccnc4)c(C)c3cc12,0.4,-5.4,7.9,3.5,-1.3,.
COc1ccccc1NC(=S)NCc1ccc(Cl)cc1,1.0,-2.0,17.7*,2.9,6.8,-1.3
Oc1ccccc1-c1nc2c3ccccc3c3ccccc3c2[nH]1,1.8,-21.2,26.6*,3.6,-19.2,-2.3
COc1cccc(-c2cc(CNC(=O)[C@H]3O[C@@H](n4ccc(=O)[nH]c4=O)[C@H](O)[C@@H]3O)no2)c1,.,.,74.7*,6.9,5.5,68.0*
COc1ccc(C(=O)NNC(=S)NC(=O)c2ccc(OC)cc2)cc1,1.4,3.6,4.7,10.6,2.6,.
CC(C)(C)S(=O)(=O)N1C[C@H]2CC(=O)C(CCO)=C2[C@@H]1CCO,.,.,1.5,13.2,8.6,.
CCCCN(C(=O)C1=COCCO1)c1c(N)n(CCC)c(=O)[nH]c1=O,-0.4,7.9,20.4*,2.5,0.3,-5.7
CCN(CC)CCNC(=O)c1ccc(NCN2C(=O)NC(c3ccccc3)(c3ccccc3)C2=O)cc1,.,.,3.3,-1.0,3.1,.
CCOC(=O)C1=C(C(=O)OCC)C2N(Cc3ccc(C#N)cc3)c3ccccc3[C@@]23C[C@@H](C(=O)OC)N(S(=O)(=O)c2ccccc2C)C3=N1 (some centres not stated),.,.,0.2,-1.9,1.4,.
C=CCN1C(=O)[C@@H](CC(=O)N2CCN(C(=O)C3CC3)CC2)[C@]2(C(=O)OC)CCCCC=C12,.,.,3.3,.,5.2,.
Cc1cc(S(=O)(=O)NC(=O)[C@H]2O[C@@H](n3cnc4c(N)ncnc43)[C@H](O)[C@@H]2O)ccc1Br,.,.,47.1*,-1.0,9.8,50.6*
O=C1NC(=O)/C(=C/c2cccc(O)c2)N1,-0.4,2.7,17.5*,-2.8,4.3,-1.0
CCCn1c(=O)[nH]c(=O)c2c1nc(-c1ccc(OC)c(Br)c1)n2CCOC,-2.5,-2.9,20.9*,-1.2,-7.6,-16.8
Cc1ccc(N=C2C(=O)Nc3ccccc32)cc1C,-0.3,-6.7,2.4,-5.4,-7.3,.
COC(=O)C1C(=O)c2c(n[nH]c2C)CC1(C)C (configuration not stated),1.1,6.8,18.6*,3.6,-1.3,0.8
CCc1cccc2c(/C=N/NC(=O)c3cccc(S(=O)(=O)Nc4ccccc4Cl)c3)c[nH]c12,6.1,10.8,35.7*,-1.2,0.5,-1.0
SMILES,DAGLB inhibitor,HTRA1 inh,SIAE inh,TCR-CD3 inh,ABHD4 inh,SIAE confirm
CCc1ccccc1NCC(=O)Nc1ccc(Cl)c(C(F)(F)F)c1,-14.7,4.6,27.0*,0.1,-15.7,11.0
COc1ccc(NC(=O)Cc2csc(NC(=O)Nc3ccccc3OC)n2)cc1,2.2,-14.3,2.1,3.0,9.8,.
C=CCN1C(=O)c2n[nH]c(C)c2C1c1ccc(C)cc1 (configuration not stated),.,.,1.6,2.3,-6.9,.
COc1ccc(S[C@]2(C(=O)N3CCN(C(C)=O)CC3)CC(=O)N(C(=O)c3ccccc3)[C@@H]2c2ccc(OC)cc2)cc1,.,.,18.3*,.,-2.5,-0.8
COc1ccc(S(=O)(=O)N2CCCCCC2)cc1C(=O)N1CCN(c2ccccc2O)CC1,0.3,-2.4,19.5*,1.2,8.0,3.3
CCn1c(/C=C/Nc2ccccc2)[n+](CC)c2ccc(Cl)cc21,-0.4,0.2,1.6,-1.4,3.5,.
CN(C(=O)[C@@H](Cc1ccccc1)NC(=O)[C@H]1O[C@@H](n2cnc3c(=O)[nH]c(N)nc32)[C@H](O)[C@@H]1O)C1CCCCC1,.,.,3.1,2.3,1.5,.
Cc1c(C2(O)CCCCC2)[nH]c2cnccc12,-1.2,2.0,23.5*,2.8,-2.0,-2.6
COc1cc(O)c2c(=O)c3c(O[C@H]4O[C@@H](CO)[C@H](O)[C@@H](O)[C@@H]4O)ccc(O)c3oc2c1,0.1,2.3,0.4,-5.9,4.6,.
COc1cccc(C2CC(OCCF)=CC(=O)O2)c1 (configuration not stated),.,.,6.7,-3.7,2.6,.
Cc1cc(=O)oc2c(CN3CCCC3)c(O)c(Cl)cc12,-1.6,4.4,-4.1,2.9,19.1,.
O=C(CN1C(=O)NC2(CCCC2)C1=O)N1CCCSC1=Nc1ccccc1,-1.0,3.0,23.2*,-5.3,4.0,69.1*
COc1ccc(NC(=O)CN2C(=O)C(C)Oc3ccc(C)cc32)cc1 (configuration not stated),-2.5,0.0,20.7*,-2.1,3.1,7.1
COC(=O)c1ccc(C)c(NC(=O)C(CCSC)NC(=O)c2cc(OC)c(OC)c(OC)c2)c1 (configuration not stated),-3.5,0.4,17.2*,4.3,-0.7,-4.4
Cc1ccc(N=C(NO)c2nonc2N)cc1,1.3,5.6,40.6*,-1.8,-1.5,-1.4
CCCCn1c(N)c(N(CCC(C)C)C(=O)C2=COCCO2)c(=O)[nH]c1=O,0.2,3.7,6.5,-4.6,-8.1,.
O=C(Nc1ccc(N2CCCC2)cc1)c1ccc(Cl)cc1Cl,1.0,8.3,11.1,2.5,3.4,.
O=C(O)[C@@H]1CCCN1C(=O)c1ccccc1N1C(=O)[C@@H]2Cc3c([nH]c4ccccc34)C(c3cccc(Cl)c3)N2C1=O (some centres not stated),1.1,-13.3,43.9*,14.9,-24.1,-11.2
CCOc1ccc(N(C(C)C(=O)N2CCCCCC2)S(C)(=O)=O)cc1 (configuration not stated),1.6,5.0,18.3*,9.5,1.0,-2.4
Cn1cnnc1SCC(=O)c1cc2ccccc2oc1=O,6.6,26.4,18.4*,-5.3,15.8,5.8
Cc1cc[n+](-c2[nH]c(=O)sc2/C=N/N=C(\[O-])CCn2c3ccccc3c3ccccc32)cc1,.,.,24.3*,-5.3,14.4,10.9
COc1ccc(Cl)cc1NC(=S)NCCc1ccc(S(N)(=O)=O)cc1,0.9,-5.7,36.5*,5.5,-3.3,2.0
